Measurements published in publication PMC11480350 (Nature Communications, 2024).
Each block holds one molecule with its values, some of them ahead of it. Where a SMILES comes first, the peptide text is derived from it. Where no end group is shown, it is not given here. [ ]: non-standard residue; d: D form. The star is where a group is joined. pS = N[C@@H](COP(=O)(O)O)C(=O)O; Cbz = O=C(OCc1ccccc1)*

Columns and labels:
SCMC = assay: Strep pull-down of 14-3-3 paralogs; type: binding, mouse; settings: Strep-Tactin pull-down, purified SCMC and 14-3-3 paralogs, SDS-PAGE
How it was run: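 SCMC was expressed in Sf9 cells for 60 h at 27 °C: His-MATER 1–1059, Strep-TLE6 48–581, Strep-FLOPED 1–164, Strep-FILIA 1–124 or 1–256. It was purified by Ni-NTA, anion exchange and Superose 6. GST-14-3-3 paralogs came from E. coli, were 3C-cleaved, and went through anion exchange and Superdex 200. Proteins were mixed with SCMC or buffer control and captured on Strep-Tactin at 4 °C. Washes contained 0.5% NP-40 and elution used 50 mM biotin. Read-out was SDS-PAGE/immunoblot.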

Mouse zygotes = assay: Early embryonic development of zygotes with PKA inhibitor; type: cell-based; settings: H89 20 μM, commencing from 72 h pHCGi
mouse 14-3-3γ = assay: 14-3-3γ degradation, immunoblotting in HEK-293F cells; type: cell-based
14-3-3γ [1] = target: T1, 14-3-3γ (Mus musculus, UniProt P61982); assay: Isothermal titration calorimetry; type: binding; settings: ITC, 25 °C, pH 7.5, 3 independent experiments
T1 sequence (P61982 1-247): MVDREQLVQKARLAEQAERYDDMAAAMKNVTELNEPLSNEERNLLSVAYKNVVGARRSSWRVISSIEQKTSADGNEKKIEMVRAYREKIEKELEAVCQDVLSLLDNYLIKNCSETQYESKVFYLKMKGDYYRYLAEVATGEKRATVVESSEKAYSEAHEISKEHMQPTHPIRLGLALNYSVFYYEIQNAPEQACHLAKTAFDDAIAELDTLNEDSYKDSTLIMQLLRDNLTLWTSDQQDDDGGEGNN
How it was run: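 Mouse 14-3-3γ was expressed in E. coli as a GST fusion and purified on glutathione resin. The tag was cut with 3C protease, then the protein was polished by anion exchange and Superdex 200. TLE6 phosphopeptides were titrated into 14-3-3γ (e.g., 1.3 mM peptide into 50 μM protein). Data were corrected for dilution heat and curve-fitted for Kd. Three independent titrations, mean ± S.D.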

14-3-3γ [2] = target: 14-3-3γ (UniProt P61982); assay: anti-Flag; settings: reference: wild-type TLE6
[3] = target: His-tagged 14-3-3γ (mouse) (UniProt P61982); assay: ITC

Molecule: O=S(=O)(NCCNC/C=C/c1ccc(Br)cc1)c1cccc2cnccc12 [H89]
progression of early embryonic development (Mouse zygotes): markedly retarded

Molecule: CC(C)C[C@@H](C=O)NC(=O)[C@H](CC(C)C)NC(=O)[C@H](CC(C)C)NC(=O)OCc1ccccc1 [MG132] (Cbz-Leu-Leu-Leu-aldehyde)
decrease in the protein level of 14-3-3γ (mouse 14-3-3γ; MG132 20 μM with cycloheximide 100 μg/ml): effectively rescued

Molecule: C[C@@H]1C[C@@H]([C@H](O)CC2CC(=O)NC(=O)C2)C(=O)[C@@H](C)C1 [cycloheximide]
level of exogenous mouse 14-3-3γ (mouse 14-3-3γ; cycloheximide 100 μg/ml): gradually degraded

Molecule: TLE6 (217–228) pS223: phosphopeptide of TLE6 residues 217–228 carrying phosphorylated Ser223 (FLIKSP[pS]ALLDY)
binding to 14-3-3γ (in words) (14-3-3γ [1]): cannot bind to 14-3-3γ

Molecule: TLE6 (from UniProt Q9WVB3) S209A
binding against the reference (14-3-3γ [2]; sites S209): weaker

Molecule: QPRHRN[pS]LSDSA [TLE6 (203–214) pS209 phosphopeptide]
Kd [3]: 315 µM

Other lines, results leading:

binding to the SCMC (SCMC): most potent binding partner
Molecule: 14-3-3γ: mouse 14-3-3 paralog γ (1–247 aa)

binding to 14-3-3γ (in words) (14-3-3γ [1]): cannot bind to 14-3-3γ
Molecule: TLE6 (133–144): wild-type TLE6 peptide, residues 133–144 (TRRRFLSESDEL)

binding to 14-3-3γ (in words) (14-3-3γ [1]): cannot bind to 14-3-3γ
Molecule: TLE6 (203–214): wild-type TLE6 peptide, residues 203–214 (QPRHRNSLSDSA)

binding against the reference (14-3-3γ [2]; sites S139): weaker
Molecule: TLE6 (from UniProt Q9WVB3) S139A

Kd [3]: 55.8 µM
Molecule: TRRRFL[pS]ESDEL [TLE6 (133–144) pS139 phosphopeptide]
